The text below walks through data of ChEMBL document CHEMBL1914335, “Identification of a potent and selective σ₁ receptor agonist potentiating NGF-induced neurite outgrowth in PC12 cells” (Bioorg Med Chem, 2011).

In test [1] the target is Sigma non-opioid intracellular receptor 1 (Cavia porcellus, UniProt Q60492). Kind of test: Displacement of [3H]-(+)-pentazocine from sigma1 receptor in guinea pig brain membrane after 150 mins by liquid scintillation counting. The class given is cell membranes. In short, it runs like this:
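Membranes (500 µg protein) incubated with 3 nM [3H]-(+)-pentazocine and nine test concentrations in 50 mM Tris-HCl pH 7.4, 150 min at 37 °C. Nonspecific binding defined by 10 µM haloperidol. Samples filtered on PEI-presoaked GF/B filters and counted by liquid scintillation; Ki calculated from these curves.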
(Loss of bound radioactivity is the signal in a displacement assay; it reports binding, not function.)

The species named for a further test is Cavia porcellus. Kind of test: Selectivity ratio of Ki for sigma2 receptor in guinea pig brain membrane to Ki for sigma1 receptor in guinea pig brain membrane. The class given is cell membranes. The method, boiled down: (§1)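 For σ2, membranes (360 µg protein) incubated at rt for 120 min with 3 nM [3H]DTG plus 0.4 µM (+)-SKF10,047, with nine test concentrations in 50 mM Tris-HCl pH 8.0; nonspecific binding with 5 µM DTG. For σ1, 3 nM [3H]-(+)-pentazocine, 150 min at 37 °C, pH 7.4, haloperidol 10 µM. Both read by filtration and scintillation counting; Ki values derived.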

Test [2] has as its target Mu-type opioid receptor (Cavia porcellus) (UniProt P97266). Kind of test: Displacement of [3H]-DAMGO from mu opioid receptor in guinea pig brain membrane assessed as residual binding at 1 uM after 150 mins by liquid scintillation counting. The class given is cell membranes. The method, boiled down:
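Guinea pig brain membranes (about 75 µg protein) incubated with 1 nM [3H]-DAMGO in 50 mM Tris, 8 mM MgCl2, 400 µM PMSF, pH 7.4, 150 min at 37 °C. Nonspecific binding with 10 µM naloxone. Filtration, then solid scintillator counting in triplicate. Residual binding taken at 1 µM test compound; otherwise IC50 from ≥6 concentrations, Ki by Cheng-Prusoff (Kd 0.57 nM).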

A short description of test [3]: Displacement of [3H]-DTG from sigma2 receptor in guinea pig brain membrane after 120 mins by liquid scintillation counting. The class given is cell membranes, Cavia porcellus. In short, it runs like this:
as §1

Test [4] concerns the target Kappa-type opioid receptor (Cavia porcellus) (UniProt P41144). Nature of the test: Displacement of [3H]-U69593 from kappa opioid receptor in guinea pig brain membrane assessed as residual binding at 1 uM after 150 mins by liquid scintillation counting. The class given is cell membranes. The method, boiled down: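 Guinea pig brain membranes (about 75 µg protein) incubated with 1 nM [3H]-U69,593 in 50 mM Tris, 8 mM MgCl2, pH 7.4, 150 min at 37 °C. Nonspecific binding with 10 µM unlabeled U69,593. Filtration, then solid scintillator counting in triplicate. Residual binding taken at 1 µM; otherwise IC50 from ≥6 concentrations, Ki by Cheng-Prusoff (Kd 0.69 nM).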

A further test is filed under the species Sus scrofa. Nature of the test: Displacement of [3H]-(+)-MK-801 from NMDA receptor PCP binding site in pig brain cortex assessed as residual binding at 10 uM after 150 mins by scintillation counting. In short, it runs like this:
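Pig brain cortex membranes (about 100 µg protein) incubated with 2 nM [3H]-(+)-MK-801 in 5 mM Tris-acetate/1 mM EDTA pH 7.5, 150 min at rt. Nonspecific binding with 10 µM (+)-MK-801. Filtration, then solid scintillator counting. Residual binding measured at 10 µM test compound.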

Bounds are passed on as bounds.

Chain of Mu-type opioid receptor (Cavia porcellus) (P97266 whole entry): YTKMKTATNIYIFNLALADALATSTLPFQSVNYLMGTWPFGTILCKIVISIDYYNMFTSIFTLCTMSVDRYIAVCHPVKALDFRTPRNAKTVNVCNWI
Chain of Kappa-type opioid receptor (Cavia porcellus) (P41144 whole entry): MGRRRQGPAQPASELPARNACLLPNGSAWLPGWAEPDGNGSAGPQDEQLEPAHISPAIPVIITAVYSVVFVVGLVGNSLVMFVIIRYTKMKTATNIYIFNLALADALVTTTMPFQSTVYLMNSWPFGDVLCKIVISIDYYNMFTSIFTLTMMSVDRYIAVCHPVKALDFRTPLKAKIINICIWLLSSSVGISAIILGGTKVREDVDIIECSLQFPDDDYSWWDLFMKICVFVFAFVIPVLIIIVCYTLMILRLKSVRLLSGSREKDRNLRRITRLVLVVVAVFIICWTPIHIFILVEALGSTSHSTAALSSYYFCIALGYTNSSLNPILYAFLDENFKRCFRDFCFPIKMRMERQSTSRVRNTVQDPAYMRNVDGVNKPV
Chain of Sigma non-opioid intracellular receptor 1 (Q60492 whole entry): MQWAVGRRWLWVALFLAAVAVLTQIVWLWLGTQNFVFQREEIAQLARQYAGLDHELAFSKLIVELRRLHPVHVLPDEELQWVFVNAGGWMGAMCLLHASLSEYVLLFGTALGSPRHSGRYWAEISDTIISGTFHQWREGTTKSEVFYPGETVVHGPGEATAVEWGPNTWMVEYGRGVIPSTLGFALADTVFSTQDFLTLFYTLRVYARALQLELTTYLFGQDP

By Ki is commonly meant a measure of affinity in units of concentration, obtained from inhibition or displacement. Read a high Ki as lower affinity. For the compound `C/C(=C\CN1CCOCC1)c1ccc(-c2ccccc2)cc1`, the results for the Ki in test [1] and in test [3] were 11.6 nM and 386 nM, respectively. Further, the Ratio Ki in the test listed under Cavia porcellus was 33.3. In addition, the Activity in test [2] came to 52%; in test [4], 10%; in the test listed under Sus scrofa, 69%.
As to `C/C(=C\CN1CCOCC1)c1ccc2ccccc2c1`, the Ki in test [1] turned out to be 9.6 nM; in test [3], 229 nM. Moreover, the Ratio Ki in the test listed under Cavia porcellus stood at 23.9. The Activity in test [2] came to 44%; in test [4], 15%; in the test listed under Sus scrofa it was 31%.
Regarding `COc1cccc(/C(C)=C/CN2CCCCC2)c1`, the Ki in test [1] came out at 91 nM; in test [3] it was 294 nM. Moreover, the Ratio Ki in the test listed under Cavia porcellus stood at 3.2. Moreover, the values for the Activity (in test [2]; in test [4]; in the test listed under Sus scrofa) were 21%, 22% and 0%, respectively.
In the case of `C/C(=C\CN(C)C)c1ccc2ccccc2c1`, in the test filed under Cavia porcellus, the Ratio Ki stood at 7.5. In test [3], this compound had a Ki of 148 nM.
Consider `COc1ccc(/C(C)=C/CN2CCOCC2)cc1`, for which the Ki in test [1] and in test [3] was more than 1000 nM throughout. The values for the Activity (in test [2]; in test [4]; in the test filed under Sus scrofa) were 0%, 8% and 10%, respectively.
With `C/C(=C\CN1CCC(Cc2ccccc2)CC1)c1ccc2ccccc2c1`, the figures for the inhibition constant (Ki) in test [1] and in test [3] were 23 nM and 16 nM, respectively. In addition, in the test listed under Cavia porcellus, the Ratio Ki was 0.7. In addition, the Activity in test [2] worked out at 38%; in test [4], 10%; in the test listed under Sus scrofa it was 17%.
With `C/C(=C\CN1CCCCC1)c1ccccc1`, the results for the inhibition constant (Ki) in test [1] and in test [3] were 459 nM and 191 nM, respectively. The Ratio Ki in the test filed under Cavia porcellus came out at 0.4. Moreover, the Activity in test [2] worked out at 19%; in test [4] it was 0%; in the test listed under Sus scrofa, 0%.
Regarding `COc1ccc(/C(C)=C/CN(C)C)cc1`, the Ki in test [1] is 806 nM; in test [3] it was more than 1000 nM. Moreover, the Activity in test [2] was determined as 10%; in test [4] it was 20%; in the test listed under Sus scrofa, 0%.
Taken in the same sequence, the figures for `COc1cccc(/C(C)=C/CN2CCOCC2)c1` were more than 1000 nM, more than 1000 nM, 46%, 10% and 20%.
On the same counts, the results for `COc1cccc(/C(C)=C/CN(C)C)c1` are more than 1000 nM, more than 1000 nM, 17%, 5% and 60%.
`C/C(=C\CN(C)C)c1ccccc1`: the Ki in test [1] and in test [3] was more than 1000 nM each time. In addition, the Activity (in test [2]; in test [4]; in the test listed under Sus scrofa) was 0% each time.
Turning to `C/C(=C\CN1CCCCC1)c1ccc2ccccc2c1`, the Ki was 0.97 nM in test [1] and 35.1 nM in test [3]. Besides, the Ratio Ki in the test listed under Cavia porcellus came out at 36.2. In addition, the Activity amounted to 23% in test [2], 44% in test [4] and 16% in the test filed under Sus scrofa.
In the case of `C/C(=C\CN1CCC(Cc2ccccc2)CC1)c1ccc(-c2ccccc2)cc1`, the Ki in test [1] came to 7.02 nM; in test [3], 18 nM. In addition, the Ratio Ki in the test filed under Cavia porcellus is 2.6. The Activity was 0% in test [2], 10% in test [4] and 17% in the test listed under Sus scrofa.
On to `C/C(=C\CN1CCOCC1)c1ccccc1`, for which the Ki in test [1] and in test [3] was more than 1000 nM in each case. In addition, the Activity was 12% in test [2], 3% in test [4] and 19% in the test listed under Sus scrofa.
Regarding `C/C(=C\CN(C)Cc1ccccc1)c1ccc2ccccc2c1`, in the test filed under Cavia porcellus, the Ratio Ki is 111. Also, in test [3], the Ki was 873 nM.
On the same counts, the results for `C/C(=C\CN(C)C)c1ccc(-c2ccccc2)cc1` are 75.7 and 106 nM.
Taken in the same sequence, the figures for `C/C(=C\CN(C)Cc1ccccc1)c1ccc(-c2ccccc2)cc1` were 12 and 75.7 nM.
